Data reported in paper PMC4062594 (Nature chemical biology, 2014).
“Also recorded” adds a separate entry of the source.

Tests used:
[1] = biological target: T1, PTP1B1-405 (Homo sapiens, UniProt P18031); experiment: PTP assay with DiFMUP substrate; type: biochemical
T1 sequence (P18031 1-405): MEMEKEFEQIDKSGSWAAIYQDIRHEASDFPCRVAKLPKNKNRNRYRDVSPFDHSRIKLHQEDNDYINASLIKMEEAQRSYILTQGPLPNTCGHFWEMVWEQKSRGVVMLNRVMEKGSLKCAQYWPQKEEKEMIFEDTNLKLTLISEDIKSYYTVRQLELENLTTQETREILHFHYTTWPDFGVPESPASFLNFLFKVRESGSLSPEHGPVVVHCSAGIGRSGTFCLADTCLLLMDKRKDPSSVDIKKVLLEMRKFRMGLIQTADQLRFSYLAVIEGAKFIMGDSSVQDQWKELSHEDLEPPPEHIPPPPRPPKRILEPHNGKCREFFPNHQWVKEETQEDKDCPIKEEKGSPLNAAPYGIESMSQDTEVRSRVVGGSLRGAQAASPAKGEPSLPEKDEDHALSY

[2] = test system: 10A.B2 cells; experiment: Cell migration assay; type: cell-based; settings: 2D culture, similar extent to PTP1B-directed shRNA
[3] = biological target: T2, PTP1B1-321 (Homo sapiens, UniProt P18031); experiment: Direct binding assay with [3H]-MSI-1436; settings: scintillation counting
T2 sequence (P18031 1-321): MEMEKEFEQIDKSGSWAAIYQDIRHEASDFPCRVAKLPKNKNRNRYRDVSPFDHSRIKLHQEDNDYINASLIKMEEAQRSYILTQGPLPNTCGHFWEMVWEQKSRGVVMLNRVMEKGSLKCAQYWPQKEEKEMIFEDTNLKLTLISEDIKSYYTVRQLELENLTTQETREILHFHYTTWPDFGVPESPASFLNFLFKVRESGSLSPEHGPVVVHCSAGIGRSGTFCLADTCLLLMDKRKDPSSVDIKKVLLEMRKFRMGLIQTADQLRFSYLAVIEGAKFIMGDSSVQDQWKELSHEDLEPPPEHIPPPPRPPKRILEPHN
Method in brief: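 Protein was captured on Ni-NTA beads (10 min, 25°C) and washed three times with buffer containing 150 mM NaCl. Bound ligand was measured by scintillation and bead-bound protein by BCA. Free ligand was calculated as total minus bound, for Scatchard analysis.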

[4] = biological target: T3, PTP1B in tumor lysates from NDL2 mice (Mus musculus, UniProt P35821); experiment: Binding assay with bead-immobilized compound in tumor lysates; settings: confirmed by immunoblotting
T3 sequence (P35821 1-432): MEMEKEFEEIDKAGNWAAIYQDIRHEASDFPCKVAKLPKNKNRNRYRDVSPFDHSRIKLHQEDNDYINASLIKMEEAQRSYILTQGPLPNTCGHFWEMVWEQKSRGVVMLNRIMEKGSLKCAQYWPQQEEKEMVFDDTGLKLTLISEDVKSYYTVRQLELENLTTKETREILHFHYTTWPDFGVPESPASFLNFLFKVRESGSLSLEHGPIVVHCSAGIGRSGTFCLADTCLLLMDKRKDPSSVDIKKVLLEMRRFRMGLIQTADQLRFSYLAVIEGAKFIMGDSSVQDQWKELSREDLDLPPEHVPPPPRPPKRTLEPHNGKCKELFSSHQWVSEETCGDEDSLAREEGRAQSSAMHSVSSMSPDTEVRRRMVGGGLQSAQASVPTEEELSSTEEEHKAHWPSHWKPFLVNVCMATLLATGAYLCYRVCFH
Method in brief: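 Test compound was coupled through its primary amine to NHS-activated magnetic beads (1 mM, 100 mM triethylamine, 8 h, 4°C), and free NHS groups were blocked with 0.8 M aminoethanol. Beads were incubated with 0–1 mg NDL2 tumour lysate protein and washed. Bound protein was eluted by heat in SDS sample buffer, run on 10% SDS-PAGE and identified by immunoblotting. Beads carrying a related amine compound served as negative control.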

[5] = biological target: T4, CFP-PTP1B1-321-YFP (Homo sapiens, UniProt P18031); experiment: Intramolecular FRET titration; type: binding; settings: excitation at 440 nm, 0–5 μM MSI-1436
T4 sequence (P18031 1-321): T2 sequence (P18031 1-321)

[6] = test system: BT474 xenografts re-expressing wild type or L192A/S372P PTP1B; experiment: BT474 xenografts with PTP1B suppressed and re-expressed; type: in vivo, mouse; settings: 5 mg/kg, two independent experiments
Method in brief: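 BT474 cells with PTP1B suppressed by RNAi and re-expressing wild type or mutant PTP1B were used. Luciferase-expressing cells (5×10^6) were injected orthotopically into mammary fat pads of SCID-beige mice in 1:1 DMEM/growth factor-reduced Matrigel. Mice were randomised to saline or test compound 5 mg/kg i.p. every third day. Tumours were followed by luciferin imaging and by palpation (volume = width2 × length/2) three times weekly.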

[7] = biological target: T5, PTP1B (1-346) (Homo sapiens, UniProt P18031); experiment: PTP assay, truncation mutant; type: biochemical; settings: similar to PTP1B1-321
T5 sequence (P18031 1-346): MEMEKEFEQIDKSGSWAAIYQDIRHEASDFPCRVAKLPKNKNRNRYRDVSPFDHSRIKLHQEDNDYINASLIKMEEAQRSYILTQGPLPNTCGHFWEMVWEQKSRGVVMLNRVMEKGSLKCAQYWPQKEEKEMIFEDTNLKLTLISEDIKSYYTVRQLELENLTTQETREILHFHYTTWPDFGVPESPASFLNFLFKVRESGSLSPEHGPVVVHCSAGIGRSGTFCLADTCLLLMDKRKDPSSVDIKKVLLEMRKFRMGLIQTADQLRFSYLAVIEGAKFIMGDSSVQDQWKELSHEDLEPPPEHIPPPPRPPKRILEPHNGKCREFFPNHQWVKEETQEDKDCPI
Method in brief: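 Continuous fluorescence PTP assay with 10 nM purified PTP1B and 10 μM DiFMUP substrate. Emission at 450 nm was monitored for 20 minutes.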

[8] = test system: panel of breast cancer cells; experiment: Cell proliferation assay; type: cell-based
Method in brief: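 Cells (1 × 10^4) per well were grown 12–96 hours in growth medium without or with test compound (2 and 5 μM). Proliferation was read by CellTiter-Glo luminescence.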

[9] = biological target: T2, PTP1B1-321; experiment: Binding of recombinant protein to bead-immobilized compound; settings: in vitro
Method in brief: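 Beads were washed in the same buffer plus 0.01% NP-40 and 1% glycerol, then heat-eluted in SDS sample buffer. Eluates were run on 10% SDS-PAGE and stained with Coomassie or silver.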

[10] = test system: tyrosine phosphorylation-dependent signaling in tumors; experiment: Immunoblotting of tumor lysates from NDL2 mice; type: in vivo; settings: tumor samples from treated NDL2 animals
Method in brief: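 Tumours from treated NDL2 mice were dissected free of connective tissue, ground under liquid nitrogen and lysed 30 min on ice. Lysis buffer: HEPES pH 7.4, glycerol, Triton X-100, NaCl, EGTA, 1 mM orthovanadate, 20 mM NaF, protease inhibitors. Lysates were cleared at 12,000 x g, 15 min, 4 °C. Lysate (20 μg) was blotted with anti-phosphotyrosine (4G10), anti-p62DOK and anti-phospho-Erk, then stripped and reprobed with total-protein antibodies.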

CC(C)[C@@H](CC[C@@H](C)[C@H]1CC[C@H]2[C@@H]3[C@H](O)C[C@H]4C[C@@H](NCCCNCCCCNCCCN)CC[C@]4(C)[C@H]3CC[C@]12C)OS(=O)(=O)O [MSI-1436, Trodusquemine]
mode of inhibition [1]: reversible non-competitive inhibitor
migration [2]: inhibited migration
stoichiometry [3]: 1 mol/mol
retention of 50 kDa band (PTP1B) by compound beads [4]: PTP1B was cleared from the lysate; also recorded: retained
FRET [5]: did not result in FRET
sensitivity of xenografts re-expressing wild type PTP1B versus mutant protein [6]: more sensitive
inhibitory potency compared to PTP1B1-405 and PTP1B1-394 [7]: lower
nature of effects (cytostatic versus cytotoxic) [8]: primarily cytostatic, rather than cytotoxic
proliferation ([8]; cells sensitive to Lapatinib, MSI-1436 2 and 5 μM): inhibited proliferation
binding to bead-immobilized compound [9]: bound
phosphorylation of p44/42 MAP kinase [10]: decrease
tyrosine phosphorylation of p62DOK [10]: significant increase
